Drawing on PubChem BioAssay, this text covers GFP response vs DMSO, GFP response relative to DMSO and GFP response, % of DMSO for 13 compounds.

Calls of active or inactive are those of the source.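 The calls were made as follows, unless noted: active = GFP response above 150% of the DMSO level; inconclusive = fewer than 70 events counted for a yeast strain; inactive = the rest.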

A short description of experiment [1]: hit retest on RPL19A-GFP reporter strain – cell-based, S. cerevisiae, flow cytometry, cherry picks, mother/daughter gates, confirmation (AID 2270;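 active = GFP response below 50% of the DMSO control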). To be noted: 3 h, at 10 µM, stronger effect = lower value, 100 = same GFP as DMSO wells. In general terms: A flow cytometer gives signals particle by particle.
Experiment [2] is described as follows: yeast TOR pathway reporter LAP4-GFP change – cell-based, cherry picks, flow cytometry, mother/daughter gates, confirmation (AID 2271;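 active = GFP response above 150% of the DMSO control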;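 also: ratio of sample to DMSO plate mean so 100% equals DMSO level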). To be noted: S. cerevisiae LAP4-GFP strain, 3 h, at 10 µM, stronger effect = higher value, 100 means same as DMSO control. The procedure, abridged:
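Test system: GFP-fusion yeast strain / Amount: 0.2 OD600 cells / Buffer or medium: SC medium / Dosing: 10 µM single dose / Incubation: compound exposure 3 h at 30 °C, end-over-end rotation / Detection: HT flow cytometry, GFP fluorescence channel / Evaluation: median GFP fluorescence as percent of plate-mean DMSO wells / Control set: DMSO-only negative wells, rapamycin 400 ng/mL positive wells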

A short description of experiment [3]: TOR pathway reporter MEP2-GFP, retest of hits – S. cerevisiae, flow cytometry GFP, cherry picks, confirmation (AID 2272;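 active = GFP response above 150% of the DMSO control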;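 also: ratio of well signal to plate DMSO mean so 100% equals DMSO level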). To be noted: S. cerevisiae MEP2-GFP strain, 3 h, at 10 µM, stronger effect = higher value.
Experiment [4] is described as follows: yeast AGP1-GFP fluorescence change, single-dose – cell-based, flow cytometry, S. cerevisiae, cherry picks, confirmation (AID 2273).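 Also: median GFP channel fluorescence over the whole cell population gate.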 To be noted: S. cerevisiae AGP1-GFP strain, 3 h, at 10 µM.
The nature of experiment [5]: TOR pathway CIT2 reporter hit retest – S. cerevisiae, GFP fusion, cherry picks, mother/daughter gates, confirmation (AID 2274). To be noted: S. cerevisiae CIT2-GFP strain, flow cytometry, 3 h, at 10 µM, stronger effect = higher value.
Where [6] appears, read: measured here: daughter cell gate.
[7] abbreviates: measured here: mother cell gate.
[8] abbreviates: measured here: daughter cell gate response.
The mark [9] stands for this setting: measured here: mother cell gate response.

For `COc1cccc(-c2nnc(NC(=O)c3ccc(S(=O)(=O)N(CC(C)C)CC(C)C)cc3)o2)c1`, the GFP response vs DMSO was 99.7% (inactive) in experiment [1], 99.8% in experiment [1] (setting [6]), 100% in experiment [1] (setting [7]) and 102% (inactive) in experiment [3]. Also, the results for the GFP response relative to DMSO in experiment [2], in experiment [2] (setting [8]) and in experiment [2] (setting [9]) were 98.8% (inactive), 97.9% and 97.5%, respectively. Moreover, the GFP response, % of DMSO in experiment [4] was 101% (inactive); in experiment [5], 102% (inactive); in experiment [5] (setting [6]), 102%; in experiment [5] (setting [7]), 101%.

For `CCOc1cc(/C=C2\N=C(C)OC2=O)cc(Br)c1OCC(=O)OC`, the GFP response vs DMSO in experiment [1] was 98.2% (inactive); in experiment [1] (setting [6]), 100%; in experiment [1] (setting [7]), 96.9%; in experiment [3], 102% (inactive). The GFP response relative to DMSO is 133% (inactive) in experiment [2], 128% in experiment [2] (setting [8]) and 134% in experiment [2] (setting [9]). Besides, the GFP response, % of DMSO in experiment [4] was 94% (inactive); in experiment [5], 99.3% (inactive); in experiment [5] (setting [6]) it was 102%; in experiment [5] (setting [7]) it was 94.5%.

Consider `O=C(O)c1ccc2ccc3ccccc3c2c1`, for which the GFP response vs DMSO in experiment [1] was 96.6% (inactive); in experiment [1] (setting [6]) it was 94.2%; in experiment [1] (setting [7]), 95%; in experiment [3] it was 96.8% (inactive). In addition, the GFP response relative to DMSO was 99.5% (inactive) in experiment [2], 97.5% in experiment [2] (setting [8]) and 98.4% in experiment [2] (setting [9]). Further, the GFP response, % of DMSO in experiment [4] is 105% (inactive); in experiment [5], 122% (inactive); in experiment [5] (setting [6]) it was 121%; in experiment [5] (setting [7]) it was 121%.

Take `Cc1nc(Sc2ccc(Cl)cc2)c(C#N)c(C)c1[N+](=O)[O-]`: the GFP response vs DMSO in experiment [1] was 100% (inactive); in experiment [1] (setting [6]), 100%; in experiment [1] (setting [7]), 98.2%; in experiment [3], 108% (inactive). For the same compound, the GFP response relative to DMSO in experiment [2] is 91.8% (inactive); in experiment [2] (setting [8]), 94.4%; in experiment [2] (setting [9]), 91.3%. The GFP response, % of DMSO is 94.3% (inactive) in experiment [4], 104% (inactive) in experiment [5], 105% in experiment [5] (setting [6]) and 103% in experiment [5] (setting [7]).

On to `CN(C)c1ccc(/C=N/NC(=O)c2ccc(Cl)cc2)cc1`, for which the GFP response vs DMSO is 98% (inactive) in experiment [1], 97% in experiment [1] (setting [6]), 97.4% in experiment [1] (setting [7]) and 102% (inactive) in experiment [3]. Also, the GFP response relative to DMSO in experiment [2] is 102% (inactive); in experiment [2] (setting [8]), 97.9%; in experiment [2] (setting [9]), 103%. The GFP response, % of DMSO in experiment [4] was 100% (inactive); in experiment [5], 97.8% (inactive); in experiment [5] (setting [6]), 98.3%; in experiment [5] (setting [7]), 95.6%.

As to `CCCc1[nH]nc2c1C(c1ccc(OCCN3CCOCC3)c(OC)c1)C(C#N)=C(N)O2` (stereo not drawn), the GFP response vs DMSO in experiment [1] is 96.6% (inactive); in experiment [1] (setting [6]), 96.4%; in experiment [1] (setting [7]), 98.2%; in experiment [3] it was 102% (inactive). Also, the GFP response relative to DMSO in experiment [2] is 97.9% (inactive); in experiment [2] (setting [8]), 99.2%; in experiment [2] (setting [9]), 96.1%. Also, the GFP response, % of DMSO in experiment [4] is 93.9% (inactive); in experiment [5], 101% (inactive); in experiment [5] (setting [6]), 103%; in experiment [5] (setting [7]), 101%.

On to `O=C(O)c1cccc(S(=O)(=O)N2Cc3ccccc3C2)c1`, for which the GFP response vs DMSO is 96.9% (inactive) in experiment [1], 97.3% in experiment [1] (setting [6]), 95.9% in experiment [1] (setting [7]) and 101% (inactive) in experiment [3]. The GFP response relative to DMSO is 106% (inactive) in experiment [2], 101% in experiment [2] (setting [8]) and 108% in experiment [2] (setting [9]). The GFP response, % of DMSO in experiment [4] is 104% (inactive); in experiment [5], 100% (inactive); in experiment [5] (setting [6]) it was 99.3%; in experiment [5] (setting [7]) it was 100%.

Turning to `Cc1cc(C(=O)Nc2nc(-c3ccccn3)cs2)ccc1[N+](=O)[O-]`, the GFP response vs DMSO in experiment [1] was 104% (inactive); in experiment [1] (setting [6]) it was 107%; in experiment [1] (setting [7]), 97.2%; in experiment [3], 107% (inactive). Further, the GFP response relative to DMSO in experiment [2] was 158% (active); in experiment [2] (setting [8]) it was 149%; in experiment [2] (setting [9]), 155%. Besides, the GFP response, % of DMSO is 84.3% (inactive) in experiment [4], 105% (inactive) in experiment [5], 110% in experiment [5] (setting [6]) and 99.3% in experiment [5] (setting [7]).

Consider `O=C(Nc1ccccc1)c1ccccc1O`, for which the GFP response vs DMSO was 96.7% (inactive) in experiment [1], 97.3% in experiment [1] (setting [6]), 95.6% in experiment [1] (setting [7]) and 99.3% (inactive) in experiment [3]. Moreover, the GFP response relative to DMSO is 114% (inactive) in experiment [2], 107% in experiment [2] (setting [8]) and 114% in experiment [2] (setting [9]). Further, the GFP response, % of DMSO in experiment [4] is 97.3% (inactive); in experiment [5] it was 93.1% (inactive); in experiment [5] (setting [6]), 95.8%; in experiment [5] (setting [7]) it was 92.6%.

As to `O=c1c(-c2ccc(Cl)cc2)[n+]([O-])c2ccccc2n1O`, the GFP response vs DMSO is 103% (inactive) in experiment [1], 102% in experiment [1] (setting [6]), 103% in experiment [1] (setting [7]) and 112% (inactive) in experiment [3]. Besides, the GFP response relative to DMSO was 193% (active) in experiment [2], 141% in experiment [2] (setting [8]) and 177% in experiment [2] (setting [9]). Moreover, the GFP response, % of DMSO in experiment [4] was 93% (inactive); in experiment [5], 92.1% (inactive); in experiment [5] (setting [6]), 90.9%; in experiment [5] (setting [7]), 91%.

Turning to `Cc1cc(N2CCCCC2)n2nc(C)c(-c3ccccc3)c2n1`, the GFP response vs DMSO was 99.7% (inactive) in experiment [1], 97.3% in experiment [1] (setting [6]), 100% in experiment [1] (setting [7]) and 97.8% (inactive) in experiment [3]. Also, the GFP response relative to DMSO in experiment [2] was 95% (inactive); in experiment [2] (setting [8]), 97.2%; in experiment [2] (setting [9]), 96.2%. Also, the GFP response, % of DMSO in experiment [4] is 95% (inactive); in experiment [5], 97.8% (inactive); in experiment [5] (setting [6]) it was 96.5%; in experiment [5] (setting [7]) it was 97.7%.

Regarding `CCOC(=O)c1cnn(-c2cc(C)nc3c(-c4ccccc4)c(C)nn23)c1N`, the GFP response vs DMSO in experiment [1] is 96.6% (inactive); in experiment [1] (setting [6]) it was 97.4%; in experiment [1] (setting [7]), 96.6%; in experiment [3], 105% (inactive). Besides, the GFP response relative to DMSO in experiment [2] is 95.4% (inactive); in experiment [2] (setting [8]), 96%; in experiment [2] (setting [9]), 94%. For the same compound, the GFP response, % of DMSO is 94.3% (inactive) in experiment [4], 98.3% (inactive) in experiment [5], 99.1% in experiment [5] (setting [6]) and 97.3% in experiment [5] (setting [7]).

Take `COC(=O)c1ccc(C2Nc3cccc4cccc(c34)N2)cc1`: the GFP response vs DMSO in experiment [1] is 105% (inactive); in experiment [1] (setting [6]), 102%; in experiment [1] (setting [7]), 106%; in experiment [3], 103% (inactive). Further, the GFP response relative to DMSO in experiment [2] was 129% (inactive); in experiment [2] (setting [8]), 123%; in experiment [2] (setting [9]) it was 133%. Further, the GFP response, % of DMSO in experiment [4] is 92.8% (inactive); in experiment [5], 93% (inactive); in experiment [5] (setting [6]), 90.2%; in experiment [5] (setting [7]) it was 93.2%.
